# Source: PMC3553303 (Biochemical pharmacology, 2012)
# Columns and labels:
# FPR2 [1] = molecular target: T1, FPR2 (Homo sapiens, UniProt P25090); test: PathHunter β-arrestin recruitment, FPR2-CHO-K1 cells; type: cell-based; settings: read-out: β-arrestin recruitment EC50
# T1 sequence (P25090 1-351): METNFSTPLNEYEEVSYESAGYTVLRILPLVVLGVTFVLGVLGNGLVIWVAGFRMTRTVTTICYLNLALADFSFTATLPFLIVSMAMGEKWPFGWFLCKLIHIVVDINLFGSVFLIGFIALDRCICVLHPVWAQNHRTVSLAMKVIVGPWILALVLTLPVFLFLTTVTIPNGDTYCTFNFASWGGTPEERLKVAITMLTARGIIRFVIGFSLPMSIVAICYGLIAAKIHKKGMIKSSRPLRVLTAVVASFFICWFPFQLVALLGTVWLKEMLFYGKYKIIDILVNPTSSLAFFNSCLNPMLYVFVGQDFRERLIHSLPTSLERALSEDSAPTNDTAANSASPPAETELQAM
# In short: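 The assay used the PathHunter enzyme-fragment complementation format in FPR2-transfected CHO-K1 cells. Thawed cells were plated at 5000/well in the kit medium and held 48 h at 37 °C with 5% CO2. Test compound was serially diluted at constant DMSO and added for 90 min at 37 °C, then detection reagent for 60 min at room temperature. Chemiluminescence was read.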
# human neutrophils = test: Neutrophil chemotaxis assay; type: cell-based; settings: read-out: Neutrophils Chemotaxis EC50, N.A. = non-active
# FPR2 [2] = molecular target: T1, FPR2; test: Ca2+ mobilization in FPR2-HL-60 cells; type: cell-based; settings: percentage of the response induced by 5 nM WKYMVM
# FPR1 [3] = molecular target: T2, FPR1 (Homo sapiens, UniProt P21462); test: Ca2+ mobilization in FPR1-HL-60 cells; type: cell-based; settings: percentage of the response induced by 5 nM fMLF
# T2 sequence (P21462 1-350): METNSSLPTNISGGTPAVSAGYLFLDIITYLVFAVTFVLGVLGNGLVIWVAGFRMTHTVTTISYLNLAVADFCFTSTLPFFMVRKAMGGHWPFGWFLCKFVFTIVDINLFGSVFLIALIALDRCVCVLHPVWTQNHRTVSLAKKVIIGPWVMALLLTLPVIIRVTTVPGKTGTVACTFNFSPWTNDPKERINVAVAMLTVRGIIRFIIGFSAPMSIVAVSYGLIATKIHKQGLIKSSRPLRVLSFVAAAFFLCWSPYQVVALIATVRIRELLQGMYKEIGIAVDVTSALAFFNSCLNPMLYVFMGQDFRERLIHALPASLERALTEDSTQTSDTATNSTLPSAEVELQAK
# bombesin receptor (BB2) = bombesin receptor (BB2) (Homo sapiens, UniProt P30550); type: binding; settings: read-out: Ki, displacement of [125I][Tyr4]bombesin; PC3 cells
# Chain of bombesin receptor (BB2) (P30550 whole entry): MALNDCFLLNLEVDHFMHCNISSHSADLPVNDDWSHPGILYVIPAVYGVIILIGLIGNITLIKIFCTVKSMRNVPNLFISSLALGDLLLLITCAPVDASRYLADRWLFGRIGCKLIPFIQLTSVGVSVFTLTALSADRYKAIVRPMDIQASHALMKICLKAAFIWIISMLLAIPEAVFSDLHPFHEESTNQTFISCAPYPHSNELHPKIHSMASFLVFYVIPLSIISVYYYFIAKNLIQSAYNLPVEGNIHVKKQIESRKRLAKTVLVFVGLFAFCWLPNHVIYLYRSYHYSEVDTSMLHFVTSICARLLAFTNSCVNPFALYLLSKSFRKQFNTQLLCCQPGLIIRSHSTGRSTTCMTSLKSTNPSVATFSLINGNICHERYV
# FPR1 [4] = molecular target: T2, FPR1; test: PathHunter β-arrestin recruitment, FPR1-CHO-K1 cells; type: cell-based; settings: read-out: β-arrestin recruitment EC50
SMILES,EC50 (FPR2 [1]) [nM],EC50 (human neutrophils) [nM],Ca2+ Mobilization in HL-60 cells FPR2 Efficacy (FPR2 [2]) [%],Ca2+ Mobilization in HL-60 cells FPR1 Efficacy (FPR1 [3]) [%],Ki (bombesin receptor (BB2)) [nM],EC50 (FPR1 [4]) [nM]
C[C@@](Cc1c[nH]c2ccccc12)(NC(=O)Nc1ccc([N+](=O)[O-])cc1)C(=O)NCC1(c2ccccn2)CCCCC1 [PD168368],11100 ± 2800,700 ± 150,75,–,–,–
COc1ccc(C2(CNC(=O)[C@](C)(Cc3c[nH]c4ccccc34)NC(=O)Nc3ccc([N+](=O)[O-])cc3)CCCCC2)nc1 [PD176252],8800 ± 2000,810 ± 220,90,100,66,3800 ± 1100
